Assay [1] deals with Aldo-keto reductase family 1 member A1 (Rattus norvegicus, UniProt P51635). The assay can be described thus: In vitro inhibitory activity against L-Hexonate Dehydrogenase (L-HDH) from rat kidney (RK).
The target in assay [2] is Aldo-keto reductase family 1 member B1 (Rattus norvegicus) (UniProt P07943). Briefly: Selectivity as ratio of IC50 for rat lens and kidney […].
For assay [3], the target named is Aldo-keto reductase family 1 member B1 (Rattus norvegicus, UniProt P07943). The assay can be described thus: In vitro inhibition of Aldose reductase (AR) from rat lens (RL). The essentials:
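Unfractionated rat lens supernatant (50–100 μg protein) run in the reverse direction: 50 mmol/L potassium phosphate pH 7.5, 12 mmol/L benzyl alcohol, 12 μmol/L oxidized 3-acetylpyridine adenine dinucleotide phosphate, room temperature. Reduced analogue formation followed fluorometrically at 365/480 nm. Same enzyme activity used for all inhibitors. IC50 from linear regression over the linear part of the dose–response curve.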

Aldo-keto reductase family 1 member A1, sequence (P51635 whole entry, looked up): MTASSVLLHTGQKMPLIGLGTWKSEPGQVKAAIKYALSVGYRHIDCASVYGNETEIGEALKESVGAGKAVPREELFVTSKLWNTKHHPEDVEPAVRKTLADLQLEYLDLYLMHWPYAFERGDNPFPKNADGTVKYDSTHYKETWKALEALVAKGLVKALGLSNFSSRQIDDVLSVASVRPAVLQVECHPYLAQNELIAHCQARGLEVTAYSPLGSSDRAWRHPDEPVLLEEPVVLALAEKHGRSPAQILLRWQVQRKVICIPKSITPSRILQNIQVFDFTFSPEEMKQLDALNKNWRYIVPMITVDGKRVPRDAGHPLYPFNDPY

On to `O=C(O)Cc1nn(Cc2ccc(Br)cc2F)c(=O)c2ccccc12` [PONALRESTAT], for which the results for the half-inhibitory concentration (IC50) in assay [1] and in assay [3] were 2.4 µM and 0.02 µM, respectively. In assay [2], the Selectivity quotient amounted to 0.008.

As for `COc1ccc2c(C(=S)N(C)CC(=O)O)cccc2c1C(F)(F)F` [TOLRESTAT], inhibition in assay [3] was half-maximal at 0.002 µM (IC50). This counts as single-digit nanomolar.

With `O=C1NS(=O)(=O)CC12c1cc(F)ccc1-c1ccc(F)cc12`, the figures for the IC50 in assay [1] and in assay [3] were 3.75 µM and 6150 µM, respectively. Besides, in assay [2], the Selectivity quotient came out at 1640.

Turning to `O=C1NS(=O)(=O)CC12c1ccccc1-c1ccc(Cl)cc12` (centres undefined), the IC50 in assay [1] turned out to be 3.51 µM; in assay [3], 2370 µM. For the same compound, the Selectivity quotient in assay [2] was found to be 675.

Turning to `O=C1CC2(c3ccccc3-c3ccc(Cl)cc32)S(=O)(=O)N1` (centres undefined), the IC50 in assay [1] turned out to be 0.105 µM; in assay [3], 0.233 µM. Also, the Selectivity quotient in assay [2] is 2.22.

For `O=C1NC(=O)C2(N1)c1cc(F)ccc1-c1ccc(F)cc12`, the IC50 turned out to be 0.005 µM in assay [1] and 0.009 µM in assay [3]. In addition, the Selectivity quotient in assay [2] was 1.8.

On to `O=C1CC2(c3ccccc3-c3ccc(F)cc32)S(=O)(=O)N1` (centres undefined), for which the figures for the IC50 in assay [1] and in assay [3] were 0.151 µM and 0.169 µM, respectively. For the same compound, in assay [2], the Selectivity quotient came to 1.12.

Consider `O=C1CC2(C(=O)N1)c1cc(F)ccc1-c1ccc(F)cc12`, for which the IC50 in assay [1] was determined as 0.009 µM; in assay [3], 0.005 µM. The Selectivity quotient in assay [2] stood at 0.56.

In the case of `O=C1NS(=O)(=O)CC12c1ccccc1-c1ccc(F)cc12` (centres undefined), the IC50 is 2.1 µM in assay [1] and over 10000 µM in assay [3]. Further, in assay [2], the Selectivity quotient was over 5000.

As to `O=C1NS(=O)(=O)CC12c1ccccc1-c1ccccc12`, the IC50 in assay [1] was 4.5 µM; in assay [3] it was over 10000 µM. In assay [2], the Selectivity quotient is over 2000.

Consider `O=C1CC2(c3cc(F)ccc3-c3ccc(F)cc32)S(=O)(=O)N1`, for which the IC50 in assay [1] came out at 0.027 µM; in assay [3], 0.018 µM. The Selectivity quotient in assay [2] came out at 0.68.

Regarding `O=C1CC2(c3ccccc3-c3ccccc32)S(=O)(=O)N1`, the IC50 was determined as 1.75 µM in assay [1] and 1.9 µM in assay [3]. For the same compound, in assay [2], the Selectivity quotient came to 1.09.

Usually IC50 stands for the concentration that gives 50% inhibition. High values mean weaker potency in that assay, low ones greater potency in that assay.
